{"source": "ChEMBL document CHEMBL1148277", "about": "“Synthesis and pharmacological evaluation of 3-(3,4-dichlorophenyl)-1-indanamine derivatives as nonselective ligands for biogenic amine transporters” (J Med Chem, 2004)", "key": {"[1]": {"target": "T1, Sodium-dependent dopamine transporter (Rattus norvegicus, UniProt P23977)", "T1 sequence (P23977 whole entry)": "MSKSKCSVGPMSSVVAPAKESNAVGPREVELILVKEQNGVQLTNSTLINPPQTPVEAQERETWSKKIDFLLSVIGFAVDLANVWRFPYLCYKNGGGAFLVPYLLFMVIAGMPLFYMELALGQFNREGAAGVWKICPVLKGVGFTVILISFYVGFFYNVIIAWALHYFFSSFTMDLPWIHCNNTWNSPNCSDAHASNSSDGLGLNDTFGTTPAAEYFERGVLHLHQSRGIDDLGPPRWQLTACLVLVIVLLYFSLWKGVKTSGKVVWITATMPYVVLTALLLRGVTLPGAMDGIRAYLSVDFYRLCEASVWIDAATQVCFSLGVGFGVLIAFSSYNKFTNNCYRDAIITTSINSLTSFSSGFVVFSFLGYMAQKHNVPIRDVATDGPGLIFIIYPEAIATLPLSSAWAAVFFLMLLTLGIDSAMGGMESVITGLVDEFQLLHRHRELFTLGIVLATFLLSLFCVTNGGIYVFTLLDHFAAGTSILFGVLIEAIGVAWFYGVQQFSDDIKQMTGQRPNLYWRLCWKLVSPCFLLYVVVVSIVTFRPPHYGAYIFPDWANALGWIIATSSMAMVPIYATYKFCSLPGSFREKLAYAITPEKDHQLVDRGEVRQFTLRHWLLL", "test": "Reuptake inhibitory activity against dopamine DA transporter"}, "[2]": {"target": "T1, Sodium-dependent dopamine transporter", "test": "Binding affinity for DA transporter using [125I]RTI-55 in frozen rat caudate membranes", "format": "cell membranes", "procedure,_shortened": "(§1)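 Rat caudate membranes as stated in the lines. For NET binding, 5 mM KCl and 300 mM NaCl were added. Radioligand was in protease inhibitors (chymostatin, leupeptin, EDTA, EGTA). Ended by filtration over PEI-presoaked GF/B filters; Ki derived.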"}, "[3]": {"target": "T2, Norepinephrine transporter (Rattus norvegicus, UniProt Q9WTR4)", "T2 sequence (Q9WTR4 whole entry)": "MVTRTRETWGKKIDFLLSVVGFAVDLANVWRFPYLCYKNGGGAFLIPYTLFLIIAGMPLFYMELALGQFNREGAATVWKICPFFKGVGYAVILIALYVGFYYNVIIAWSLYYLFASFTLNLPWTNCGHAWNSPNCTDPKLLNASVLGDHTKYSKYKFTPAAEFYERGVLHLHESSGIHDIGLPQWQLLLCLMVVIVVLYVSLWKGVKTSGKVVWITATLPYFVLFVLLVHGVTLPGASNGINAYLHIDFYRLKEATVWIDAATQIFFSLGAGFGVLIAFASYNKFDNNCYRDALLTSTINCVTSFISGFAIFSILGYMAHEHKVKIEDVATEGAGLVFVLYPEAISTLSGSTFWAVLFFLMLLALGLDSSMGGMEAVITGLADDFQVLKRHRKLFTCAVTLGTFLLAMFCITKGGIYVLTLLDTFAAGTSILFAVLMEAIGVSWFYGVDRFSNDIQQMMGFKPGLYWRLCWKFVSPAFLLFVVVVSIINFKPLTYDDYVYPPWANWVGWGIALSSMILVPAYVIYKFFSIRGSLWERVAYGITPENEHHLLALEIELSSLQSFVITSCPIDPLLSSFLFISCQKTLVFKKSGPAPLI", "test": "Reuptake inhibitory activity against NE transporter", "format": "functional"}, "[4]": {"target": "T2, Norepinephrine transporter", "test": "Displacement of from norepinephrine transporter of frozen rat caudate membranes", "format": "cell membranes, Membrane", "procedure,_shortened": "as §1"}, "[5]": {"target": "T3, Sodium-dependent serotonin transporter (Rattus norvegicus, UniProt P31652)", "T3 sequence (P31652 whole entry)": "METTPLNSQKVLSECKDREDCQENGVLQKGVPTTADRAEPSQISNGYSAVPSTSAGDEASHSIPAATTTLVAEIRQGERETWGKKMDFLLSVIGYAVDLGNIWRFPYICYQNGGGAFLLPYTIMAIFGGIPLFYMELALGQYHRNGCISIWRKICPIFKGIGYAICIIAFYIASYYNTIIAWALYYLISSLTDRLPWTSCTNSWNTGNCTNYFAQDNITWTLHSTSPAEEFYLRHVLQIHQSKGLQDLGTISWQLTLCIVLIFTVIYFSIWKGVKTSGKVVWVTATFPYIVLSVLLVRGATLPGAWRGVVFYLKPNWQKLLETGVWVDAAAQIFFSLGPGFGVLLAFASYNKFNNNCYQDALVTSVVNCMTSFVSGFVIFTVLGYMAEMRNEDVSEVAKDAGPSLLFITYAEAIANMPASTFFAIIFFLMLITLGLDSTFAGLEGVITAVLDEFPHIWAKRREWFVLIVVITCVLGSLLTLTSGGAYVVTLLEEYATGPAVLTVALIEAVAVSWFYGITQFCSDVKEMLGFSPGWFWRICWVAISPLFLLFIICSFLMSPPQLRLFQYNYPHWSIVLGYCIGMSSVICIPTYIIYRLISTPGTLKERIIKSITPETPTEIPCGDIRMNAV", "test": "Reuptake inhibitory activity against Serotonin transporter", "procedure,_shortened": "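[³H]5-HT uptake in crude synaptosomes from rat whole brain minus caudate, in Krebs phosphate buffer pH 7.4 with 1 mg/mL ascorbic acid and 50 μM pargyline. Stopped after 30 min by Tris-HCl/NaCl wash buffer and rapid GF/B filtration. Run twice, each in triplicate.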"}, "[6]": {"target": "T3, Sodium-dependent serotonin transporter", "test": "(§2) Displacement of [125I]RTI-55 from serotonin transporter of frozen rat caudate membranes", "format": "cell membranes, Membrane", "procedure,_shortened": "as §1"}, "[7]": {"target": "T3, Sodium-dependent serotonin transporter", "test": "as §2", "format": "cell membranes, Membrane", "procedure,_shortened": "as §1, with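 “lines. Incubated 18–24 h at 4 °C to equilibrium with radioligand and test drug in 55.2 mM sodium phosphate buffer, pH 7.4, with 1 mg/mL BSA.” for “lines.”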", "remark": "listed apart in the source"}}}
{"smiles": "CN[C@@H]1C[C@@H](c2ccc(Cl)c(Cl)c2)c2ccc(OC)cc21", "values": [{"measurement": "Ki", "setting": "[1]", "value": 12, "unit": "nM"}, {"measurement": "Ki", "setting": "[2]", "value": 9, "unit": "nM"}, {"measurement": "Ki", "setting": "[3]", "value": 34, "unit": "nM"}, {"measurement": "Ki", "setting": "[4]", "value": 7, "unit": "nM"}, {"measurement": "Ki", "setting": "[5]", "value": 19, "unit": "nM"}, {"measurement": "Ki", "setting": "[6]", "value": 0.7, "unit": "nM"}]}
{"smiles": "CN[C@H]1C[C@H](c2ccc(Cl)c(Cl)c2)c2ccc(OC)cc21", "values": [{"measurement": "Ki", "setting": "[7]", "value": 51, "unit": "nM"}, {"measurement": "Ki", "setting": "[1]", "value": 600, "unit": "nM"}, {"measurement": "Ki", "setting": "[2]", "value": 600, "unit": "nM"}, {"measurement": "Ki", "setting": "[3]", "value": 650, "unit": "nM"}, {"measurement": "Ki", "setting": "[4]", "value": 820, "unit": "nM"}, {"measurement": "Ki", "setting": "[5]", "value": 109, "unit": "nM"}]}
{"smiles": "CNC1CC(c2ccc(Cl)c(Cl)c2)c2ccc(OC)cc21", "note": "(cis isomer)", "values": [{"measurement": "Ki", "setting": "[7]", "value": 0.3, "unit": "nM"}, {"measurement": "Ki", "setting": "[2]", "value": 96, "unit": "nM"}, {"measurement": "Ki", "setting": "[4]", "value": 170, "unit": "nM"}]}
{"smiles": "CCN(CC)C1CC(c2ccc(Cl)c(Cl)c2)c2ccc(OC)cc21", "note": "(cis isomer)", "values": [{"measurement": "Ki", "setting": "[2]", "value": 1310, "unit": "nM"}, {"measurement": "Ki", "setting": "[4]", "value": "> 4700", "unit": "nM"}, {"measurement": "Ki", "setting": "[6]", "value": 26, "unit": "nM"}]}
{"smiles": "CNC1CC(c2ccc(Cl)c(Cl)c2)c2ccc(OC)cc21", "note": "(trans isomer)", "values": [{"measurement": "Ki", "setting": "[2]", "value": 12, "unit": "nM"}, {"measurement": "Ki", "setting": "[4]", "value": 15, "unit": "nM"}, {"measurement": "Ki", "setting": "[6]", "value": 1.1, "unit": "nM"}]}
{"smiles": "CNC1CC(c2ccc(Cl)c(Cl)c2)c2ccc(O)cc21", "note": "(trans isomer)", "values": [{"measurement": "Ki", "setting": "[2]", "value": 11, "unit": "nM"}, {"measurement": "Ki", "setting": "[4]", "value": 24, "unit": "nM"}, {"measurement": "Ki", "setting": "[6]", "value": 3, "unit": "nM"}]}
{"smiles": "CCN(CC)C1CC(c2ccc(Cl)c(Cl)c2)c2ccc(O)cc21", "note": "(trans isomer)", "values": [{"measurement": "Ki", "setting": "[2]", "value": 40, "unit": "nM"}, {"measurement": "Ki", "setting": "[4]", "value": 1330, "unit": "nM"}, {"measurement": "Ki", "setting": "[6]", "value": 0.7, "unit": "nM"}]}
{"smiles": "CCN(CC)C1CC(c2ccc(Cl)c(Cl)c2)c2ccc(OC)cc21", "note": "(trans isomer)", "values": [{"measurement": "Ki", "setting": "[2]", "value": 140, "unit": "nM"}, {"measurement": "Ki", "setting": "[4]", "value": 1010, "unit": "nM"}, {"measurement": "Ki", "setting": "[6]", "value": 1.3, "unit": "nM"}]}
